According to ChEMBL document CHEMBL3352548, “Small-molecule suppression of β-lactam resistance in multidrug-resistant gram-negative pathogens” (J Med Chem, 2014):
≈ marks a conversion by molar mass, not a printed value. Calls of active or inactive are those of the source. No cut-off for these calls is given here.

Tests used:
Pseudomonas aeruginosa [1] = assay: Antibacterial activity against Pseudomonas aeruginosa PA53 assessed as fold reduction in meropenem MIC at 60 uM after 16 hrs by microdilution method; type: functional
Summary of the method: (§1)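 MIC of each compound alone was determined first. Antibiotic MICs (imipenem or meropenem for A. baumannii; ceftazidime or meropenem for P. aeruginosa) were then measured with compound at fixed sub-MIC concentrations. Fold reduction is MIC without compound divided by MIC with compound.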

Pseudomonas aeruginosa [2] = assay: Antibacterial activity against Pseudomonas aeruginosa PA53 assessed as complete inhibition of bacterial growth after 16 hrs by microdilution method; type: functional; details: PA53, 16 h; summary of the method: as §1
Acinetobacter baumannii [3] = assay: Antibacterial activity against Acinetobacter baumannii ATCC BAA-1605 assessed as fold reduction in meropenem MIC at 30 uM after 16 hrs by microdilution method; type: functional; summary of the method: as §1
Acinetobacter baumannii [4] = assay: Antibacterial activity against Acinetobacter baumannii ATCC BAA-1605 assessed as fold reduction in imipenem MIC at 30 uM after 16 hrs by microdilution method; type: functional; summary of the method: as §1
Acinetobacter baumannii [5] = assay: Antibacterial activity against Acinetobacter baumannii ATCC BAA-1605 assessed as complete inhibition of bacterial growth after 16 hrs by microdilution method; type: functional; details: ATCC BAA-1605, 16 h; summary of the method: as §1
Pseudomonas aeruginosa [6] = assay: Antibacterial activity against Pseudomonas aeruginosa PA53 assessed as fold reduction in ceftazidime MIC at 60 uM after 16 hrs by microdilution method; type: functional; summary of the method: as §1
Acinetobacter baumannii [7] = assay: Antibacterial activity against Acinetobacter baumannii ATCC BAA-1605 assessed as fold reduction in meropenem MIC at 60 uM after 16 hrs by microdilution method; type: functional; summary of the method: as §1
Acinetobacter baumannii [8] = assay: Antibacterial activity against Acinetobacter baumannii ATCC BAA-1605 assessed as fold reduction in imipenem MIC at 60 uM after 16 hrs by microdilution method; type: functional; summary of the method: as §1
Pseudomonas aeruginosa [9] = assay: Antibacterial activity against Pseudomonas aeruginosa PA53 assessed as reduction in meropenem MIC at 60 uM after 6 hrs by time kill assay; type: functional, organism-based
Acinetobacter baumannii [10] = assay: Antibacterial activity against Acinetobacter baumannii ATCC BAA-1605 assessed as reduction in CFU at 60 uM after 6 hrs by time kill assay; type: functional, organism-based
Pseudomonas aeruginosa [11] = assay: Antibacterial activity against Pseudomonas aeruginosa PA53 assessed as reduction in CFU at 60 uM after 6 hrs by time kill assay; type: functional
Summary of the method: (§2)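 Time-kill: cultures were grown at 37 °C with shaking with compound (15 μM for BAA-1605, 60 μM for PA53), meropenem (1–32 μg/mL for BAA-1605, 1–64 μg/mL for PA53), or both. Samples taken at 2, 4, 6, 8 and 24 h were serially diluted in CAMHB, plated on nutrient agar, incubated overnight at 37 °C, and colonies counted.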

Acinetobacter baumannii [12] = assay: Antibacterial activity against Acinetobacter baumannii ATCC BAA-1605 assessed as reduction in meropenem MIC at 60 uM after 6 hrs by time kill assay; type: functional
Acinetobacter baumannii [13] = assay: Antibacterial activity against Acinetobacter baumannii ATCC BAA-1605 assessed as reduction in CFU at 1 ug/ml after 6 hrs by time kill assay; type: functional; summary of the method: as §2
Pseudomonas aeruginosa [14] = assay: Antibacterial activity against Pseudomonas aeruginosa PA53 assessed as reduction in CFU at 4 ug/ml after 6 hrs by time kill assay; type: functional; summary of the method: as §2
Pseudomonas aeruginosa [15] = assay: Antibacterial activity against Pseudomonas aeruginosa PA53 assessed as reduction in CFU at 1 ug/ml after 6 hrs by time kill assay; type: functional; summary of the method: as §2
Acinetobacter baumannii [16] = assay: Antibacterial activity against Acinetobacter baumannii ATCC BAA-1605 assessed as reduction in CFU at 4 ug/ml after 6 hrs by time kill assay; type: functional; summary of the method: as §2
Pseudomonas aeruginosa [17] = assay: Antibacterial activity against Pseudomonas aeruginosa PA53 assessed as fold reduction in meropenem MIC at 15 uM after 16 hrs by microdilution method; type: functional; summary of the method: as §1
Acinetobacter baumannii [18] = assay: Antibacterial activity against Acinetobacter baumannii ATCC BAA-1605 assessed as fold reduction in meropenem MIC at 7.5 uM after 16 hrs by microdilution method; type: functional; summary of the method: as §1
Pseudomonas aeruginosa [19] = assay: Antibacterial activity against Pseudomonas aeruginosa PA53 assessed as fold reduction in ceftazidime MIC at 15 uM after 16 hrs by microdilution method; type: functional; summary of the method: as §1
Acinetobacter baumannii [20] = assay: Antibacterial activity against Acinetobacter baumannii ATCC BAA-1605 assessed as fold reduction in imipenem MIC at 7.5 uM after 16 hrs by microdilution method; type: functional; summary of the method: as §1
Pseudomonas aeruginosa [21] = assay: Antibacterial activity against Pseudomonas aeruginosa PA53 assessed as fold reduction in meropenem MIC at 30 uM after 16 hrs by microdilution method; type: functional; summary of the method: as §1
Pseudomonas aeruginosa [22] = assay: Antibacterial activity against Pseudomonas aeruginosa PA53 assessed as fold reduction in ceftazidime MIC at 30 uM after 16 hrs by microdilution method; type: functional; summary of the method: as §1
Acinetobacter baumannii [23] = assay: Antibacterial activity against Acinetobacter baumannii ATCC BAA-1605 assessed as fold reduction in imipenem MIC at 15 uM after 16 hrs by microdilution method; type: functional; summary of the method: as §1
Acinetobacter baumannii [24] = assay: Antibacterial activity against Acinetobacter baumannii ATCC BAA-1605 assessed as fold reduction in meropenem MIC at 15 uM after 16 hrs by microdilution method; type: functional; summary of the method: as §1

Structure (SMILES)	fold change (FC) (Pseudomonas aeruginosa [1])	MIC (Pseudomonas aeruginosa [2])	MIC (Acinetobacter baumannii [5])	fold change (FC) (Pseudomonas aeruginosa [6])	fold change (FC) (Acinetobacter baumannii [7])	also measured
Cl.Nc1nc(-c2ccc(NC(=O)c3c(Cl)cc(Cl)cc3Cl)cc2)c[nH]1	4	200 µM	100 µM	1		fold change (FC) (Acinetobacter baumannii [3]): 4; fold change (FC) (Acinetobacter baumannii [4]): 1
CCCCCCc1ccc(-c2c[nH]c(N)n2)cc1			100 µM			
CCCCCC(=O)Nc1cccc(-c2c[nH]c(N)n2)c1			100 µM			
Cl.Nc1nc(-c2ccc(NC(=O)c3cccc(F)c3)cc2)c[nH]1	2	200 µM	> 200 µM	1	4	fold change (FC) (Acinetobacter baumannii [8]): 2
Cl.Nc1nc(-c2ccc(NC(=O)c3ccc(F)cc3)cc2)c[nH]1	2	200 µM	> 200 µM	1	4	fold change (FC) (Acinetobacter baumannii [8]): 2
Cl.Nc1ncc(-c2ccc(NC(=O)c3cccc(Cl)c3Cl)cc2)[nH]1	1				2	Activity (Pseudomonas aeruginosa [9]): inactive; Activity (Acinetobacter baumannii [10]): inactive; Activity (Pseudomonas aeruginosa [11]): inactive; fold change (FC) (Acinetobacter baumannii [12]): 2
Cl.Nc1ncc(-c2ccc(NC(=O)c3ccc(Cl)cc3Cl)cc2)[nH]1	1				4	
Cl.Nc1nc(-c2ccc(NC(=O)c3ccc(Br)cc3)cc2)c[nH]1	2	> 200 µM	> 200 µM	1	16	fold change (FC) (Acinetobacter baumannii [8]): 8
CCCCCCC(=O)Nc1ccc(-c2cnc(N)[nH]2)cc1			200 µM			
C[C@@H](O)[C@H]1C(=O)N2C(C(=O)O)=C(S[C@@H]3CN[C@H](C(=O)N(C)C)C3)[C@H](C)[C@H]12 [MEROPENEM]			32 µg/mL			fold change (FC) (Acinetobacter baumannii [13]): <0.1; fold change (FC) (Pseudomonas aeruginosa [14]): 0.2; fold change (FC) (Pseudomonas aeruginosa [15]): 0.2; fold change (FC) (Acinetobacter baumannii [16]): <0.1
Cl.Nc1nc(-c2ccc(NC(=O)c3ccc(C(F)(F)F)c(F)c3)cc2)c[nH]1		50 µM	25 µM			fold change (FC) (Pseudomonas aeruginosa [17]): 4; fold change (FC) (Acinetobacter baumannii [18]): 4; fold change (FC) (Pseudomonas aeruginosa [19]): 8; fold change (FC) (Acinetobacter baumannii [20]): 2
Nc1ncc(-c2ccc(NC(=O)c3cc(F)cc(F)c3)cc2)[nH]1		100 µM (≈ 31.4 µg/mL)	200 µM		16	fold change (FC) (Pseudomonas aeruginosa [21]): 2; fold change (FC) (Acinetobacter baumannii [8]): 8; fold change (FC) (Pseudomonas aeruginosa [22]): 1
Cl.Nc1nc(-c2ccc(NC(=O)c3ccc(C(F)(F)F)cc3)cc2)c[nH]1		100 µM	50 µM			fold change (FC) (Pseudomonas aeruginosa [21]): 8; fold change (FC) (Acinetobacter baumannii [23]): 4; fold change (FC) (Acinetobacter baumannii [24]): 4; fold change (FC) (Pseudomonas aeruginosa [22]): 8
Cl.Nc1nc(-c2ccc(NC(=O)c3c(F)c(F)c(F)c(F)c3F)cc2)c[nH]1	2	> 200 µM	> 200 µM	1	2	fold change (FC) (Acinetobacter baumannii [8]): 1
Cl.Nc1nc(-c2ccc(NC(=O)c3cc(F)c(F)c(F)c3)cc2)c[nH]1	2	200 µM	100 µM	1		fold change (FC) (Acinetobacter baumannii [3]): 8; fold change (FC) (Acinetobacter baumannii [4]): 8
Nc1ncc(-c2ccc(NC(=O)/C=C/c3ccccc3)cc2)[nH]1			100 µM			
Cl.Nc1nc(-c2ccc(NC(=O)c3cccc(Br)c3)cc2)c[nH]1	4	> 200 µM	> 200 µM	16	16	fold change (FC) (Acinetobacter baumannii [8]): 8
Cl.Nc1ncc(-c2ccc(NC(=O)c3ccc(F)c(Cl)c3)cc2)[nH]1						fold change (FC) (Pseudomonas aeruginosa [17]): 1; fold change (FC) (Acinetobacter baumannii [3]): 4
Cl.Nc1ncc(-c2ccc(NC(=O)c3ccc(Cl)c(Cl)c3)cc2)[nH]1						fold change (FC) (Acinetobacter baumannii [3]): 64; fold change (FC) (Pseudomonas aeruginosa [21]): 1
Cl.Nc1ncc(-c2ccc(NC(=O)c3cc(I)c(I)c(I)c3)cc2)[nH]1	1				2	
Cl.Nc1ncc(-c2ccc(NC(=O)c3ccc(Br)cc3F)cc2)[nH]1	1				2	
Cl.Nc1ncc(-c2ccc(NC(=O)c3ccc(I)cc3)cc2)[nH]1	1				2	
CCCCCc1ccc(C(=O)Nc2ccc(-c3cnc(N)[nH]3)cc2)cc1			200 µM			
Cl.Nc1ncc(-c2ccc(NC(=O)c3cccc(I)c3)cc2)[nH]1	1				8	
Cl.Nc1ncc(-c2ccc(NC(=O)c3cc(Br)cc(Br)c3)cc2)[nH]1	1					fold change (FC) (Acinetobacter baumannii [3]): 4
C[C@@H](O)[C@H]1C(=O)N2C(C(=O)O)=C(SCCNC=N)C[C@H]12 [IMIPENEM ANHYDROUS]			16 µg/mL			
Cl.Nc1nc(-c2ccc(NC(=O)c3ccccc3F)cc2)c[nH]1	2	> 200 µM	> 200 µM	1	2	fold change (FC) (Acinetobacter baumannii [8]): 1
Cl.Nc1nc(-c2ccc(NC(=O)c3ccc(Cl)cc3)cc2)c[nH]1	2	> 200 µM	> 200 µM	1	8	fold change (FC) (Acinetobacter baumannii [8]): 4
